Measured values published in publication PMC5672994 (Molecular Imaging, 2017).

Key:
Lipophilicity = type: physicochemical; details: shake-flask
PSMA(+) LNCaP tumors = test: Small-animal PET imaging in mice bearing subcutaneous LNCaP tumors; type: in vivo; details: for peak (maximum) kidney uptake / time of peak kidney uptake postadministration: dynamic PET kidney TAC; for absolute tumor uptake, fold lower in comparison to ^68Ga-1 / specificity of tumor accumulation: PET; for specificity of tumor accumulation: PSMA(+) LNCaP tumors, blocking with PMPA 20 nmol/mouse; for peak tumor uptake: subcutaneous LNCaP tumor, iv
How it was run: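 Athymic Balb/c nude mice carried LNCaP xenografts (5.0 million cells sc, right shoulder, in Matrigel 1:1), imaged at ~200-300 mg. Dosing was by iv tail vein in PBS pH7.4: static 15.4-18.7 MBq (~0.56-0.68 nmol), dynamic ~28 MBq. Mice were under isoflurane. Dynamic scans ran 3500 s; static scans at 0.5, 1, 2 and 3 h. Decay-corrected VOI %ID/g was taken. Blocking used coinjected PMPA 20 nmol/mouse (n = 3).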

[1] = Stability of formulated radiotracer in saline or PBS; type: physicochemical; details: incubation in saline or PBS at 37°C for over 4 hours
Metabolism in vivo = details: mice, 15 minutes after injection, HPLC
How it was run: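 Mice (n = 2/group) received 7.3-11.1 MBq (0.3-0.4 nmol) of ⁶⁸Ga-radiotracer in PBS by tail-vein injection and were killed at 15 min. Heparinized blood was spun at 1700 g for 5 min. Plasma was ultrafiltered (30 kDa cutoff, 9660 g, 10 min). Filtrate and protein fractions were gamma-counted, and filtrate aliquots were analysed by RP-HPLC for metabolites.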

Compound	LogD (n-octanol: PBS pH7.4) (Lipophilicity)	peak (maximum) kidney uptake (PSMA(+) LNCaP tumors)	time of peak kidney uptake postadministration (PSMA(+) LNCaP tumors)	tumor-associated radioactivity after 3500 seconds (PSMA(+) LNCaP tumors; dynamic PET, LNCaP tumor)	stability with respect to changes in RCP [1]	radiotracer intact in soluble fraction of the blood pool (Metabolism in vivo)	absolute tumor uptake, fold lower in comparison to ^68Ga-1 (PSMA(+) LNCaP tumors; LNCaP tumor)	specificity of tumor accumulation (PSMA(+) LNCaP tumors)	time of peak tumor uptake postadministration (PSMA(+) LNCaP tumors; dynamic PET, LNCaP tumor)	peak tumor uptake (PSMA(+) LNCaP tumors; dynamic PET)	absolute tumor uptake after 3 hours postadministration (PSMA(+) LNCaP tumors; static PET, LNCaP tumor)	tumor-associated activity retained for up to 3 hours (PSMA(+) LNCaP tumors; static PET, LNCaP tumor)
O=C([O-])CN(CCN(CC(=O)[O-])Cc1cc(CCC(=O)NCCCCCC(=O)NCCCC[C@H](NC(=O)N[C@@H](CCC(=O)O)C(=O)O)C(=O)O)ccc1[O-])Cc1cc(CCC(=O)O)ccc1[O-].[68Ga+3].[OH3+] [^68Ga-1, ^68Ga-HBED-CC-PSMA, reference compound]	−4.06 ± 0.10	around 30 %ID/g	~500 s	> 8.0 %ID/g	–	–	–	–	–	–	–	–
^68Ga-DFO-Nsucc-PSMA [^68Ga-4]	−3.24 ± 0.05	–	–	–	stable	100%	~10 fold	specific accumulation	5 to 10 min	3-4 %ID/g	0.8-1.2 %ID/g	–
^68Ga-DFO-pNCS-Bn-PSMA [^68Ga-7]	−2.60 ± 0.02	~50 %ID/g	~1400 s	2.90 ± 0.46 %ID/g	stable	100%	~2.5 fold	specific accumulation	–	3.5-4.0 %ID/g	–	2.5-3.5 %ID/g
